Calls of active or inactive are those of the source. The rule behind the calls is not given here.
Experiments:
HGC-27 = assay: Antiproliferative activity against human HGC-27 cells assessed as inhibition of cell growth incubated for 72 hrs by MTT assay; type: functional, cell-based; details: HGC-27, 72 h
Outline: (§1)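 Antiproliferative screen in gastric cancer lines MGC-803, HGC-27 and BGC-823 by MTT assay; IC50 reported as mean ± SD.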

BGC-823 = assay: Antiproliferative activity against human BGC-823 cells assessed as inhibition of cell growth incubated for 72 hrs by MTT assay; type: functional, cell-based; details: BGC-823, 72 h; outline: as §1
[1] = Cytotoxicity against human GES1 cells assessed as inhibition of cell growth incubated for 72 hrs by MTT assay; type: toxicity, cell-based
[2] = Selectivity index, ratio of IC50 for cytotoxicity against human GES1 cells to IC50 for antiproliferative activity against human MGC-803 cells; type: toxicity, cell-based; details: GES1 cells and MGC-803 cells, read-out: Ratio IC50
MGC-803 [3] = assay: Inhibition of colony formation in human MGC-803 cells at 1 uM incubated for 9 days by crystal violet staining based analysis relative to control; type: functional; details: MGC-803, 216 h, time 9 day
Outline: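 Clonogenic assay: MGC-803 cells grown 9 days with 0, 1, 2 or 3 μM; colonies counted and inhibition rate calculated against untreated control; mean ± SD of three independent experiments.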

MGC-803 [4] = assay: Induction of apoptosis in human MGC-803 cells assessed as cell rounding up at 5 to 10 uM incubated for 24 hrs by Hoechst 33342 staining based fluorescence microscopic analysis; type: functional; details: dose 5-10 µM
Outline: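 MGC-803 cells exposed to 0, 5, 7.5 or 10 μM; cell morphology imaged and nuclear morphology examined by staining. Mean ± SD, three independent experiments.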

MGC-803 [5] = assay: Induction of apoptosis in human MGC-803 cells assessed as viable cells at 5 uM incubated for 24 hrs by Annexin V-FITC/PI staining based flow cytometric analysis (reference value: 90.3 %); type: functional; details: read-out: Activity
MGC-803 [6] = assay: Induction of apoptosis in human MGC-803 cells assessed as necrotic cells at 5 uM incubated for 24 hrs by Annexin V-FITC/PI staining based flow cytometric analysis (reference value: 2.0 %); type: functional
MGC-803 [7] = assay: Induction of apoptosis in human MGC-803 cells assessed as viable cells at 7.5 uM incubated for 24 hrs by Annexin V-FITC/PI staining based flow cytometric analysis (reference value: 90.3 %); type: functional; details: read-out: Activity
MGC-803 [8] = assay: Induction of apoptosis in human MGC-803 cells assessed as late apoptotic cells at 7.5 uM incubated for 24 hrs by Annexin V-FITC/PI staining based flow cytometric analysis (reference value: 3.8 %); type: functional
MGC-803 [9] = assay: Induction of apoptosis in human MGC-803 cells assessed as necrotic cells at 7.5 uM incubated for 24 hrs by Annexin V-FITC/PI staining based flow cytometric analysis (reference value: 2.0 %); type: functional
MGC-803 [10] = assay: Induction of apoptosis in human MGC-803 cells assessed as viable cells at 5 uM incubated for 48 hrs by Annexin V-FITC/PI staining based flow cytometric analysis (reference value: 96.7 %); type: functional; details: read-out: Activity
MGC-803 [11] = assay: Induction of apoptosis in human MGC-803 cells assessed as late apoptotic cells at 7.5 uM incubated for 48 hrs by Annexin V-FITC/PI staining based flow cytometric analysis (reference value: 0.5 %); type: functional
MGC-803 [12] = assay: Induction of apoptosis in human MGC-803 cells assessed as necrotic cells at 10 uM incubated for 48 hrs by Annexin V-FITC/PI staining based flow cytometric analysis (reference value: 0.3 %); type: functional
MGC-803 [13] = assay: Induction of apoptosis in human MGC-803 cells assessed as total apoptotic cells at 10 uM incubated for 24 hrs by Annexin V-FITC/PI staining based flow cytometric analysis (reference value: 7.7 %); type: functional
MGC-803 [14] = assay: Induction of apoptosis in human MGC-803 cells assessed as total apoptotic cells at 10 uM incubated for 48 hrs by Annexin V-FITC/PI staining based flow cytometric analysis relative to control; type: functional
MGC-803 [15] = assay: Induction of mitochondrial dysfunction in human MGC-803 cells assessed as increase in green fluorescence intensity at 10 uM incubated for 24 hrs by JC-1 staining based fluorescence microscopic analysis (reference value: 9.9%); type: functional
MGC-803 [16] = assay: Induction of mitochondrial dysfunction in human MGC-803 cells assessed as increase in ratio of green to red fluorescence intensity incubated for 24 hrs by JC-1 staining based fluorescence microscopic analysis; type: functional, cell-based; details: dose 5-10 µM
MGC-803 [17] = assay: Induction of apoptosis in human MGC-803 cells assessed as decrease in Bcl-2 protein expression at 5 to 10 uM incubated for 24 hrs by Western blot analysis; type: functional, cell-based; details: dose 5-10 µM
Outline: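 After 24 h exposure of MGC-803 cells, Bcl-2, Mcl-1, Bax and cytochrome c release assessed by Western blot with band quantitation; mean ± SD from three independent experiments.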

MGC-803 [18] = assay: Induction of mitochondrial dysfunction in human MGC-803 cells assessed as upregulation of cleaved caspase-3 expression at 5 to 10 uM incubated for 24 hrs by Western blot analysis; type: functional, cell-based; details: dose 5-10 µM
Outline: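 Western blot of caspase 9, 3, 7, PARP and γH2A.X in MGC-803 lysates after 24 h exposure to 5, 7.5 or 10 μM; band quantitation; mean ± SD from three independent experiments.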

[19] = Activation of MAPK pathway in human MGC-803 cells assessed as change in Erk5 total expression at 5 to 10 uM incubated for 24 hrs by Western blot analysis; type: cell-based; details: dose 5-10 µM
[20] = Activation of MAPK pathway in human MGC-803 cells assessed as change in phosphorylated Erk1/2 expression at 5 to 10 uM incubated for 24 hrs by Western blot analysis; type: cell-based; details: dose 5-10 µM
[21] = Activation of MAPK pathway in human MGC-803 cells assessed as change in phosphorylated Erk5 expression at 5 to 10 uM incubated for 24 hrs by Western blot analysis; type: cell-based; details: dose 5-10 µM
[22] = Activation of MAPK pathway in human MGC-803 cells assessed as increase in phosphorylated JNK expression at 5 to 10 uM incubated for 24 hrs by Western blot analysis; type: cell-based; details: filed as activator, dose 5-10 µM
MGC-803 [23] = assay: Antiproliferative activity against human MGC-803 cells assessed as decrease in cell viability at 10 uM preincubated with SP600125 for 4 hrs followed by compound addition and measured after 24 hrs by MTT assay; type: functional, cell-based
Outline: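 MGC-803 cells pre-incubated 4 h with SB203580 (4 μM) or SP600125 (20 μM), then exposed to 10 μM test compound for 24 h; viability by MTT, expressed as percent of control. Mean ± SD, three independent experiments.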

[24] = Toxicity in SCID mouse xenografted with human MGC-803 cells assessed as effect on heart at 12.5 to 25 mg/kg, IG administered for 21 days by H&E staining based histopathological analysis; type: organism-based; details: in vivo, po, 504 h, dose 12.5-25 mg/kg, time 21 day
Outline: (§2)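 SCID mice bearing subcutaneous MGC-803 xenografts (right side) dosed with 12.5 or 25 mg/kg over 21 days, 0.5% CMC-Na vehicle as control; body weight and tumor size monitored periodically; major organs examined histopathologically at end; means ± SD.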

[25] = Toxicity in SCID mouse xenografted with human MGC-803 cells assessed as effect on spleen at 12.5 to 25 mg/kg, IG administered for 21 days by H&E staining based histopathological analysis; type: organism-based; details: in vivo, po, 504 h, dose 12.5-25 mg/kg, time 21 day; outline: as §2

With `Cc1cc(N2CC[C@@H](C)[C@@H](N(C)c3ncnc4[nH]ccc34)C2)n2nc(SCc3ccc(C(F)(F)F)cc3)nc2n1` the IC50 (HGC-27) was 9.54 µM, the IC50 (BGC-823) was 23.3 µM and the IC50 at 72 h [1] was 17.3 µM. For the same compound, the selectivity ratio [2] was 6.5, the inhibition at 1 µM (MGC-803 [3]) was 31% and the Activity (MGC-803 [4]) was “Active”. It also gave a viability at 5 µM (MGC-803 [5]) of 81.7%, an Activity (MGC-803 [6]) of 4% and a viability at 7.5 µM (MGC-803 [7]) of 69.2%. The Activity (MGC-803 [8]) was 15.8%, the Activity (MGC-803 [9]) was 3.5% and the viability at 5 µM (MGC-803 [10]) was 73.4%. The Activity (MGC-803 [11]) was 67.5%, the Activity (MGC-803 [12]) was 0.9% and the Activity (MGC-803 [13]) was 40.7%. The Activity (MGC-803 [14]) was 82.1%, the Activity (MGC-803 [15]) was 49.1% and the Activity (MGC-803 [16]) was “Dose-Dependent Effect”. For the same compound, the Activity (MGC-803 [17]) was “Active”, the Activity (MGC-803 [18]) was “Active” and the Activity [19] was “inactive”. The Activity [20] was “inactive”, the Activity [21] was “inactive” and the Activity [22] was “Active”. For the same compound, the Activity (MGC-803 [23]) was “inactive”, the Activity [24] was “Non-Toxic” and the Activity [25] was “Non-Toxic”.

— ChEMBL document CHEMBL5244249, “Discovery of tofacitinib derivatives as orally active antitumor agents based on the scaffold hybridization strategy” (Eur J Med Chem, 2020)
